Data taken from ChEMBL document CHEMBL4732237, “Discovery of 4-alkoxy-2-aryl-6,7-dimethoxyquinolines as a new class of topoisomerase I inhibitors endowed with potent in vitro anticancer activity” (2021).

Experiments:
Assay type in all cases: functional
[1] = Growth inhibition of human Prostate tumor cell line incubated for 48 hrs by sulforhodamine B assay
In short: (§1)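 NCI-60 five-dose screen. Cells in RPMI 1640 with 5% FBS and 2 mM L-glutamine were plated at 5000–40,000 cells/well and preincubated 24 h at 37 °C, 5% CO2. Drugs in DMSO were given at five serial 10-fold or ½-log dilutions for 48 h. Adherent cells fixed with 10% TCA (final); suspension cells fixed after settling. SRB stained; A515. GI50 from [(Ti-Tz)/(C-Tz)]x100 = 50.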

NCI-H522 = assay: Growth inhibition of human NCI-H522 cells incubated for 48 hrs by sulforhodamine B assay
In short: (§2)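 NCI five-dose screen (0.01–100 µM; five concentrations plus control). Cells grown in RPMI 1640/5% FBS/2 mM L-glutamine and preincubated 24 h, with time-zero plates TCA-fixed. Drug exposure 48 h at 37 °C, followed by SRB protein staining and reading at 515 nm. GI50 is the concentration at [(Ti-Tz)/(C-Tz)]×100 = 50.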

SF-295 = assay: Growth inhibition of human SF-295 cells incubated for 48 hrs by sulforhodamine B assay; in short: as §2
SR = assay: Growth inhibition of human SR cells incubated for 48 hrs by sulforhodamine B assay; in short: as §2
Malme-3M = assay: Growth inhibition of human Malme-3M cells incubated for 48 hrs by sulforhodamine B assay; in short: as §2
CAKI-1 = assay: Growth inhibition of human CAKI-1 cells incubated for 48 hrs by sulforhodamine B assay
In short: (§3)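 NCI five-dose screen covering 0.01–100 µM, prepared as 10-fold or ½-log dilutions from DMSO stock. Cells in RPMI 1640 with 5% FBS were exposed for 48 h at 37 °C after 24 h preincubation. Adherent cells were fixed with TCA (final 10%) and suspension cells were settled before fixing. Stain was SRB, read at 515 nm. GI50 = 50% reduction in net protein increase versus control, with Tz taken at drug addition.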

[2] = Growth inhibition of human Breast cancer cell line incubated for 48 hrs by sulforhodamine B assay; in short: as §1
SNB-19 = assay: Growth inhibition of human SNB-19 cells incubated for 48 hrs by sulforhodamine B assay; in short: as §2
NCI-H23 = assay: Growth inhibition of human NCI-H23 cells incubated for 48 hrs by sulforhodamine B assay; in short: as §2
COLO 205 = assay: Growth inhibition of human COLO 205 cells incubated for 48 hrs by sulforhodamine B assay; in short: as §3
[3] = Growth inhibition of human Renal cancer cell line incubated for 48 hrs by sulforhodamine B assay; in short: as §1
T47D = assay: Growth inhibition of human T47D cells incubated for 48 hrs by sulforhodamine B assay
In short: (§4)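 NCI five-dose assay, with drug stocks in DMSO diluted in medium to five concentrations (10-fold or ½-log series). Cells in RPMI 1640/5% FBS were pre-incubated 24 h, and time-zero plates were TCA-fixed at drug addition. After 48 h at 37 °C, cells were TCA-fixed, SRB-stained and read at 515 nm. GI50 is from [(Ti-Tz)/(C-Tz)]×100 = 50, TGI from Ti = Tz, and LC50 from [(Ti-Tz)/Tz]×100 = -50.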

Ovarian cancer cell line = assay: Growth inhibition of human Ovarian cancer cell line incubated for 48 hrs by sulforhodamine B assay; in short: as §1
A498 = assay: Growth inhibition of human A498 cells incubated for 48 hrs by sulforhodamine B assay; in short: as §4
OVCAR-5 = assay: Growth inhibition of human OVCAR-5 cells incubated for 48 hrs by sulforhodamine B assay; in short: as §2
[4] = Growth inhibition of human leukemia cell line incubated for 48 hrs by sulforhodamine B assay; details: leukaemia cell line; in short: as §1
K562 = assay: Growth inhibition of human K562 cells incubated for 48 hrs by sulforhodamine B assay; in short: as §3
[5] = Growth inhibition of human Non-small cell lung cancer cell line incubated for 48 hrs by sulforhodamine B assay; in short: as §1
Colon cancer cell line = assay: Growth inhibition of human colon cancer cell line incubated for 48 hrs by sulforhodamine B assay; in short: as §1
ACHN = assay: Growth inhibition of human ACHN cells incubated for 48 hrs by sulforhodamine B assay; in short: as §3
TK-10 = assay: Growth inhibition of human TK-10 cells incubated for 48 hrs by sulforhodamine B assay; in short: as §4
OVCAR-4 = assay: Growth inhibition of human OVCAR-4 cells incubated for 48 hrs by sulforhodamine B assay; in short: as §2
CNS carcinoma cell = assay: Growth inhibition of human CNS carcinoma cell incubated for 48 hrs by sulforhodamine B assay; in short: as §1
OVCAR-8 = assay: Growth inhibition of human OVCAR-8 cells incubated for 48 hrs by sulforhodamine B assay; in short: as §2
SK-MEL-2 = assay: Growth inhibition of human SK-MEL-2 cells incubated for 48 hrs by sulforhodamine B assay; in short: as §2
NCI-H460 = assay: Growth inhibition of human NCI-H460 cells incubated for 48 hrs by sulforhodamine B assay; in short: as §2
Melanoma cell line = assay: Growth inhibition of human Melanoma cell line incubated for 48 hrs by sulforhodamine B assay; in short: as §1
M14 = assay: Growth inhibition of human M14 cells incubated for 48 hrs by sulforhodamine B assay; in short: as §3

Row | SMILES | LC50 (concentration killing 50% of cells) [1] [µM] | GI50 (NCI-H522) [µM] | GI50 (SF-295) [µM] | GI50 (SR) [µM] | GI50 (Malme-3M) [µM] | GI50 (CAKI-1) [µM] | GI50 (SNB-19) [µM] | GI50 (NCI-H23) [µM] | GI50 (COLO 205) [µM] | GI50 (T47D) [µM] | GI50 (A498) [µM] | GI50 (OVCAR-5) [µM] | GI50 (K562) [µM] | GI50 (ACHN) [µM] | GI50 (TK-10) [µM] | GI50 (OVCAR-4) [µM] | GI50 (OVCAR-8) [µM] | GI50 (SK-MEL-2) [µM] | GI50 (NCI-H460) [µM] | GI50 (M14) [µM] | other results
1 | COc1cc2nc(-c3ccc(C(F)(F)F)cc3)cc(OCCCN3CCCCC3)c2cc1OC | 42.2 | 2.44 | 0.53 | 0.193 | 1.26 | 0.272 | 2.82 | 1.91 | 0.406 | 0.454 | 1.85 | 0.71 | 0.578 | 1.2 | 7.8 | 2.91 | 0.734 | 2.64 | 0.595 | 0.327 | TGI [1]: 13.8 µM; LC50 [2]: 43 µM; TGI [2]: 9.29 µM; LC50 (concentration giving 50% net cell kill) [3]: 35 µM; TGI [3]: 11 µM; LC50 (Ovarian cancer cell line): 65.5 µM; TGI (Ovarian cancer cell line): 19.7 µM; LC50 [4]: 74.8 µM; TGI [4]: 10.3 µM; LC50 (concentration killing 50% of cells) [5]: 50.6 µM; TGI [5]: 13.8 µM; LC50 (Colon cancer cell line): 40.8 µM; TGI (Colon cancer cell line): 10.3 µM; LC50 (CNS carcinoma cell): 38.8 µM; TGI (CNS carcinoma cell): 11.9 µM; LC50 (50% lethal concentration) (Melanoma cell line): 19.9 µM; TGI (Melanoma cell line): 4.14 µM
2 | COc1cc2nc(-c3ccc(Cl)cc3)cc(OCCCN3CCCC3)c2cc1OC | 39.6 | 2.36 | 1.22 | 0.251 | 1.68 | 0.303 | 3.14 | 2.45 | 0.459 | 1.02 | 2.19 | 1.03 | 1.06 | 1.93 | 2.33 | 3 | 1.19 | 2.16 | 0.823 | 0.402 | TGI [1]: 12.1 µM; LC50 [2]: 29.6 µM; TGI [2]: 5.8 µM; LC50 (concentration giving 50% net cell kill) [3]: 28.9 µM; TGI [3]: 7.66 µM; LC50 (Ovarian cancer cell line): 55.1 µM; TGI (Ovarian cancer cell line): 14.8 µM; LC50 [4]: 32 µM; TGI [4]: 4.99 µM; LC50 (concentration killing 50% of cells) [5]: 39.7 µM; TGI [5]: 10.4 µM; LC50 (Colon cancer cell line): 39.1 µM; TGI (Colon cancer cell line): 8.31 µM; LC50 (CNS carcinoma cell): 33.5 µM; TGI (CNS carcinoma cell): 10.1 µM; LC50 (50% lethal concentration) (Melanoma cell line): 14.6 µM; TGI (Melanoma cell line): 4.26 µM
3 | COc1cc2nc(-c3ccc(Cl)cc3)cc(OCCCN3CCOCC3)c2cc1OC |  | 2.17 | 1.08 | 0.414 | 2.01 | 0.305 |  |  | 0.62 | 1.96 | 1.59 | 1.58 | 2.71 | 3.64 |  |  | 2.15 |  | 0.958 | 0.545 | 
4 | COc1cc2nc(-c3ccc(C(F)(F)F)cc3)cc(OCCCN3CCOCC3)c2cc1OC |  | 2.52 | 0.349 | 0.242 | 1.38 | 0.167 | 2.91 | 2.36 | 0.529 | 0.654 | 1.51 | 1.92 | 1.18 | 2.01 | 13.9 | 10.3 | 1.95 | 3.32 | 0.639 | 0.355 | 
